# Where a SMILES comes first, the peptide text is derived from it. [ ]: non-standard residue; d: D form. AEEA = NCCOCCOCC(=O)O
# Key:
# [1] = tested on: K. pneumoniae (strain 9409); test: Salt sensitivity assay; format: cell-based, Klebsiella pneumoniae
# Method in brief: (§1)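 MICs determined in RPMI-1640 with 150 mM FeCl₃, CaCl₂, KCl, NaCl or MgCl₂ added; unsupplemented RPMI 1640 as control. Read after 18–24 h at 37°C. Three independent experiments, mean±SEM.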
# MRSA (strain 33564) [2] = test: Salt sensitivity assay; format: cell-based, methicillin-resistant Staphylococcus aureus
# Method in brief: as §1
# [3] = tested on: HaCaT (human keratinocytes); test: Cytotoxicity, CCK-8; format: cell-based; settings: nearly all concentrations (2.5-80 μmol/L), 24 h
# [4] = tested on: RAW264.7 (murine macrophages); test: Cytotoxicity, CCK-8; format: cell-based; settings: nearly all concentrations (2.5-80 μmol/L), 24 h
# [5] = tested on: HEK293 (human embryonic kidney cells); test: Cytotoxicity, CCK-8; format: cell-based; settings: nearly all concentrations (2.5-80 μmol/L), 24 h
# [6] = In vivo toxicity, 5 day intraperitoneal dosing; parameters: species or system mouse (female CD-1); settings: for serum urea: n = 4; for aspartate aminotransferase (AST): serum day 5, n = 4; for alanine aminotransferase (ALT): serum day 5, n = 4, mean
# Method in brief: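 Test compound given intraperitoneally to mice over 5 days at 5 and 10 mg/kg; PBS control group. Serum ALT and AST measured in U/L.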
# In vivo pharmacokinetics = test: In vivo pharmacokinetics; parameters: species or system mouse (female CD-1)
# Method in brief: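 Plasma concentrations of test compound measured by HPLC over 8 h after dosing.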
# MRSA (strain 33564) [7] = test: Time-kill kinetics; format: cell-based, methicillin-resistant Staphylococcus aureus; settings: TRPY 2 μmol/L; 1×10^7 CFU/mL, RPMI 1640 + 10% FBS, 37°C
# Method in brief: (§2)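 Bacteria adjusted to 1×10^7 CFU/mL in RPMI 1640 with 10% FBS. Incubated at 37°C, 200 rpm. Sampled every 30 min from 0 to 360 min, serially diluted in saline, plated on Mueller-Hinton agar, counted after 24 h at 37°C. Plotted as log₁₀ CFU/mL versus time.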
# [8] = tested on: K. pneumoniae (strain 9409); test: Time-kill kinetics; format: cell-based, Klebsiella pneumoniae; settings: TRPY 2 μmol/L; 1×10^7 CFU/mL, RPMI 1640 + 10% FBS, 37°C
# Method in brief: as §2
# MRSA = test: Agar spotting assay; format: cell-based, methicillin-resistant Staphylococcus aureus; settings: bacterial spotting assay, Fig. 4B
# K. pneumoniae = test: Agar spotting assay; format: cell-based, Klebsiella pneumoniae; settings: bacterial spotting assay, Fig. 4B
# MRSA strain 33564 = test: Membrane permeabilization, PI uptake; format: cell-based, methicillin-resistant Staphylococcus aureus; settings: 0-32 μM, PI 10 μg/mL, 37°C 30 min
# [9] = tested on: K. pneumoniae strain 9409; test: Membrane permeabilization, PI uptake; format: cell-based, Klebsiella pneumoniae; settings: 0-32 μM, PI 10 μg/mL, 37°C 30 min
# bacterial DNA = test: DNA interaction, gel electrophoresis; format: binding; settings: Fig. S5
# MRSA biofilm [10] = test: Biofilm formation inhibition, crystal violet; format: cell-based, methicillin-resistant Staphylococcus aureus; settings: TRPY 32 μmol/L, 24 h
# Method in brief: (§3)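 Biofilms formed with test compound present (inhibition) or pre-formed then treated (eradication). Stained with 0.1% crystal violet; biofilm quantified by absorbance at 600 nm against untreated control.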
# K. pneumoniae biofilm [11] = test: Biofilm formation inhibition, crystal violet; format: cell-based, Klebsiella pneumoniae; settings: TRPY 32 μmol/L, 24 h
# Method in brief: as §3
# MRSA biofilm [12] = test: Eradication of preformed biofilm, crystal violet; format: cell-based, methicillin-resistant Staphylococcus aureus; settings: TRPY 8 µmol/L, 24 h on 24 h biofilm
# Method in brief: as §3
# K. pneumoniae biofilm [13] = test: Eradication of preformed biofilm, crystal violet; format: cell-based, Klebsiella pneumoniae; settings: TRPY 8 µmol/L, 24 h on 24 h biofilm
# Method in brief: as §3
# MRSA persister cells = test: Anti-persister activity; format: cell-based, methicillin-resistant Staphylococcus aureus; settings: 8 μmol/L, 1 h 37°C; persisters from vancomycin 50× MIC 6 h
# Method in brief: (§4)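 Exponential-phase cultures treated 6 h with 50× MIC colistin (K. pneumoniae) or vancomycin (MRSA). Survivors pelleted (4 000 r/min, 10 min, 4°C), washed twice in PBS and resuspended in Mueller-Hinton broth at about 1×10^7 CFU/mL. […] Serially diluted, plated on Mueller-Hinton agar, CFU counted.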
# [14] = tested on: K. pneumoniae persister cells; test: Anti-persister activity; format: cell-based, Klebsiella pneumoniae; settings: 8× MIC, 1 h 37°C; persisters from colistin 50× MIC 6 h
# Method in brief: as §4
# LPS = test: BODIPY-TR-cadaverine displacement assay; format: binding; settings: 0-64 μmol/L, LPS 50 μg/mL, 50 mmol/L Tris pH 7.4, 30 min 37°C
# K. pneumoniae R62 = test: Acute K. pneumoniae pulmonary infection model; format: in vivo, mouse (female CD-1)
# MRSA 33564 [15] = test: MRSA peritoneal infection model; format: in vivo, mouse (female CD-1); settings: 10 mg/kg i.p.
# Method in brief: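 Female CD-1 mice (8–10 weeks) were challenged intraperitoneally with MRSA (1×10^8 CFU/mL). At 2 h post-infection they received 10 mg/kg test compound or PBS vehicle intraperitoneally (n=6 per group). Liver and kidneys were collected at 24 h post-infection and fixed in formalin. H&E-stained sections were compared with those from healthy, infected and vehicle-treated mice.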
# E. coli LPS = test: LPS-induced endotoxemia model; format: in vivo, mouse (female CD-1); settings: 10 mg/kg i.p. 1 h after LPS 10 mg/kg, blood 6 h after LPS, n = 5
# Method in brief: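 Female CD-1 mice (8–10 weeks) challenged intravenously with E. coli LPS 10 mg/kg. Test compound 10 mg/kg given intraperitoneally 1 h later (n=5); LPS-only controls. Blood drawn 6 h after LPS. Serum IL-6, MCP-1, TNF-α and IL-1β measured by ELISA. Mean±SEM; one-way ANOVA, Dunnett.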
# Dynamic light scattering = format: physicochemical; settings: DLS, 500 μg/mL in PBS pH 7.4, 25°C, triplicate
# K. pneumoniae 9409 = test: Bacterial aggregation; format: cell-based, Klebsiella pneumoniae; settings: 10 to 80 μmol/L, 4 h 37°C, PBS
# MRSA 33564 [16] = test: Bacterial aggregation; format: cell-based, methicillin-resistant Staphylococcus aureus; settings: 10 to 80 μmol/L, 4 h 37°C, PBS
# [17] = 150 mmol/L of each salt in RPMI-1640
# [18] = 5 mg/kg i.p. once daily for 5 days
# [19] = 10 mg/kg i.p. once daily for 5 days
# [20] = 5 and 10 mg/kg i.p. for 5 days vs PBS
# [21] = female, CD-1, mouse, plasma, iv, 5 mg/kg
# [22] = 2 mg/kg intranasal, 18 h post-treatment, n = 7
structure (smiles),measurement,setting,value
CC[C@H](C)[C@H](NC(=O)[C@H](CCCCN)NC(=O)[C@H](Cc1c[nH]c2ccccc12)NC(=O)[C@H](Cc1c[nH]c2ccccc12)NC(=O)[C@H](CCCCN)NC(=O)[C@H](CCCCN)NC(=O)[C@H](CCCCN)NC(=O)[C@H](Cc1c[nH]c2ccccc12)NC(=O)[C@H](CCCCN)NC(=O)[C@H](CCCCN)NC(=O)[C@H](Cc1c[nH]c2ccccc12)NC(=O)[C@H](CCCCN)NC(=O)[C@H](CCCCN)NC(=O)[C@@H](NC(=O)[C@@H](NC(=O)[C@H](CCCCN)NC(=O)[C@@H](N)CCCNC(=N)N)[C@@H](C)CC)[C@@H](C)CC)C(=O)N[C@@H](Cc1c[nH]c2ccccc12)C(=O)N[C@@H](Cc1c[nH]c2ccccc12)C(=O)N[C@@H](CCCCN)C(=O)NCCOCCOCC(N)=O [TRPY] (H-RKIIKKWKKWKKKWWKIWWK[AEEA]-NH2; N-terminus and C-terminus assumed),"effect of KCl, NaCl, and CaCl2 on antimicrobial activity",[1]; [17],minimal interference with antimicrobial activity
same,MIC with FeCl3,"[1]; RPMI-1640 + 150 mmol/L FeCl3, 37°C 18-24 h, strain 9409",approximately 2.0 μmol/L
same,MIC with MgCl2,"[1]; RPMI-1640 + 150 mmol/L MgCl2, 37°C 18-24 h, strain 9409",approximately 2.0 μmol/L
same,"effect of KCl, NaCl, and CaCl2 on antimicrobial activity",MRSA (strain 33564) [2]; [17],minimal interference with antimicrobial activity
same,MIC with FeCl3,"MRSA (strain 33564) [2]; RPMI-1640 + 150 mmol/L FeCl3, 37°C 18-24 h, strain 33564",approximately 2.0 μmol/L
same,MIC with MgCl2,"MRSA (strain 33564) [2]; RPMI-1640 + 150 mmol/L MgCl2, 37°C 18-24 h, strain 33564",approximately 2.0 μmol/L
same,cell viability,[3],over 80%
same,cell viability,[4],over 80%
same,cell viability,[5],over 80%
same,serum urea,[6]; [18],11.2 ± 1.5 µmol/L
same,aspartate aminotransferase (AST),[6]; [18],102.7±6.6 U/L
same,alanine aminotransferase (ALT),[6]; [18],22.8±2.6 U/L
same,serum urea,[6]; [19],12.1 ± 1.2 µmol/L
same,aspartate aminotransferase (AST),[6]; [19],105.2±4.7 U/L
same,alanine aminotransferase (ALT),[6]; [19],23.4±3.2 U/L
same,kidney histopathology (H&E),[6]; 5 and 10 mg/kg i.p. for 5 days,normal glomerular and tubular architecture
same,liver histopathology (H&E),[6]; 5 and 10 mg/kg i.p. for 5 days,"no signs of necrosis, inflammation, or fatty degeneration"
same,alkaline phosphatases (ALP) levels,[6]; [20],comparable across treatment groups
same,body weight,[6]; [20],no significant differences between the TRPY-treated and control groups
same,level at 0.25 h,In vivo pharmacokinetics; [21],~15000 ng/mL
same,level at 2 h,In vivo pharmacokinetics; [21],< 1000 ng/mL
same,level at 8 h,In vivo pharmacokinetics; [21],~120 ng/mL
same,elimination profile,"In vivo pharmacokinetics; single i.v. 5 mg/kg, 8 h",biphasic elimination profile
same,time to eradicate all viable cells,MRSA (strain 33564) [7],≤ 60 min
same,time to eliminate all viable cells,[8],≤ 60 min
same,concentration giving complete growth inhibition,MRSA,≥ 1 µmol/L
same,concentration giving complete growth inhibition,K. pneumoniae,≥ 1 µmol/L
same,PI uptake (cytoplasmic membrane disruption),MRSA strain 33564,concentration-dependent increase in PI fluorescence
same,PI uptake (cytoplasmic membrane disruption),[9],concentration-dependent increase in PI fluorescence
same,concentration inducing degradation or binding to bacterial DNA,bacterial DNA,≥ 4 µmol/L
same,reduction of biofilm formation compared to control,MRSA biofilm [10],approximately 95%
same,reduction of biofilm formation compared to control,K. pneumoniae biofilm [11],approximately 95%
same,reduction of preformed biofilm,MRSA biofilm [12],over 40%
same,reduction of preformed biofilm,K. pneumoniae biofilm [13],over 40%
same,persister cells after treatment,MRSA persister cells,complete eradication
same,persister CFU/mL after treatment,[14],virtually undetectable levels
same,LPS binding (probe displacement),LPS,"strong, concentration-dependent binding to LPS"
same,lung histology (H&E),K. pneumoniae R62; 2 mg/kg intranasal,reduced inflammatory cell infiltration and preserved alveolar architecture
same,reduction of pulmonary bacterial burden vs control,"K. pneumoniae R62; 2 mg/kg intranasal 2 h post-infection, lungs 18 h post-treatment, n = 7",approximately 1 log
same,reduction in IL-1β vs control group,K. pneumoniae R62; [22],42.8%
same,reduction in IL-6 vs control group,K. pneumoniae R62; [22],39.2%
same,reduction in MCP-1 vs control group,K. pneumoniae R62; [22],58.4%
same,reduction in TNF-α vs control group,K. pneumoniae R62; [22],34.7%
same,liver and kidney histopathology in infected mice,MRSA 33564 [15],maintained normal tissue architecture in the liver and kidneys
same,reduction of serum IL-1β relative to LPS-only controls,E. coli LPS,52.3%
same,reduction of serum IL-6 relative to LPS-only controls,E. coli LPS,42.3%
same,reduction of serum MCP-1 relative to LPS-only controls,E. coli LPS,46.6%
same,reduction of serum TNF-α relative to LPS-only controls,E. coli LPS,39.5%
same,nanoparticle average size,Dynamic light scattering,approximately 160 nm
same,bacterial aggregation,K. pneumoniae 9409,dose-dependent formation of visible precipitates
same,bacterial aggregation,MRSA 33564 [16],dose-dependent formation of visible precipitates

# From PMC12780499 (Zoological Research, 2025)
